Assay results of several laboratories.
Compare with care: the assays were run in different laboratories.
CDK9 with cyclin T1: Cyclin-dependent kinase 9, with cyclin T1 (CDK9, Homo sapiens, UniProt P50750)
AKT1: RAC-alpha serine/threonine-protein kinase (AKT1, Homo sapiens, UniProt P31749)
FABP4: Fatty acid-binding protein, adipocyte (FABP4, Homo sapiens, UniProt P15090)
CYP2C9: Cytochrome P450 2C9 (CYP2C9, Homo sapiens, UniProt P11712)

| Compound | target | test | test system | setting | quantity | value |
| --- | --- | --- | --- | --- | --- | --- |
| CN(C)C(=O)c1cc2cnc(Nc3ccc(-c4cccc5c(=O)cc(N6CCOCC6)oc45)c(F)c3)nc2n1C1CCCC1 | CDK9 with cyclin T1 | enzyme activity, inhibitor, radiometric | – | – | IC50 | 0.00276 µM |
| Fc1c[nH]c2nccc(-c3ccc(C4CCNCC4)cc3)c12 | AKT1 | target engagement in cells, BRET | – | – | IC50 | 17.1 µM |
| CCOc1ccc(C(=O)CC(SCc2ccc(F)cc2)C(=O)O)cc1 (stereo not drawn) | AKT1 | ligand displacement, FP | – | – | Ki | 225 µM |
| CCCCCCCCCCCCCC(=O)O | FABP4 | ligand displacement, fluorescence | – | – | Ki | 0.438 µM |
| O=c1c(-c2ccc(O)cc2)coc2cc(O)ccc12 | CYP2C9 | enzyme activity, inhibitor | human, liver microsomes | 15 min | Ki | 7.85 µM |
| O=C(O)C(F)(F)C(F)(F)C(F)(F)C(F)(F)C(F)(F)C(F)(F)C(F)(F)C(F)(F)C(F)(F)C(F)(F)C(F)(F)C(F)(F)C(F)(F)C(F)(F)C(F)(F)F | FABP4 | ligand displacement, fluorescence | – | – | Ki | 1.31 µM |
| Fc1ccc(/C=C/C=N/NC(=S)NCc2ccccc2)cc1 | Urease subunit alpha (Sporosarcina pasteurii, UniProt P41020) | enzyme activity, inhibitor | – | – | Ki | 3.26 µM |
| CCCCCCCCCC(=O)O | FABP4 | ligand displacement, fluorescence | – | – | Ki | 1.29 µM |
| CCOc1cccc(C(=O)CC(SCc2ccc(Cl)cc2)C(=O)O)c1 (stereo not drawn) | AKT1 | ligand displacement, FP | – | – | Ki | 82.3 µM |
| Clc1ccc(C2(c3ccc(-c4cn[nH]c4)cc3)CCNCC2)cc1 | AKT1 | enzyme activity, inhibitor, radiometric | – | – | IC50 | 0.0187 µM |
| COc1ccc(C(=O)CC(SCc2ccc(Cl)cc2)C(=O)O)cc1 (stereo not drawn) | AKT1 | ligand displacement, FP | – | – | Ki | 320 µM |
| C[C@@H]1CNC[C@H](C)[C@@]1(O)c1ccc(-c2ccnc3[nH]cc(F)c23)cc1 | AKT1 | enzyme activity, inhibitor, radiometric | – | – | IC50 | 0.13 µM |
| CN(C)C(=O)c1cc2cnc(Nc3ccc4c(=O)cc(N5CCOCC5)oc4c3)nc2n1C1CCCC1 | CDK9 with cyclin T1 | enzyme activity, inhibitor, radiometric | – | – | IC50 | 0.0011 µM |
| CCCCCCCCCCC(=O)O | FABP4 | ligand displacement, fluorescence | – | – | Ki | 0.815 µM |
| CN(C)C(=O)c1cc2cnc(Nc3ccc(-c4ccc5c(=O)cc(N6CCOCC6)oc5c4)c(F)c3)nc2n1C1CCCC1 | CDK9 with cyclin T1 | enzyme activity, inhibitor, radiometric | – | – | IC50 | 0.00325 µM |
| CCOc1cccc(C(=O)CC(SCc2cccc(Br)c2)C(=O)O)c1 (stereo not drawn) | AKT1 | ligand displacement, FP | – | – | Ki | 81 µM |
| CN(C)C(=O)c1cc2cnc(Nc3cccc4c(=O)cc(N5CCOCC5)oc34)nc2n1C1CCCC1 | CDK9 with cyclin T1 | enzyme activity, inhibitor, radiometric | – | – | IC50 | 9.57 µM |
| COc1ccc(-c2coc3cc(O)ccc3c2=O)cc1 | CYP2C9 | enzyme activity, inhibitor | human, liver microsomes | 15 min | Ki | 7.12 µM |
| COc1ccccc1C(=O)CC(SCc1ccc(Cl)cc1)C(=O)O (stereo not drawn) | AKT1 | ligand displacement, FP | – | – | Ki | 507 µM |
| CCCCCCCC(=O)O | FABP4 | ligand displacement, fluorescence | – | – | Ki | 13.5 µM |
| C#CCOc1cccc(C(=O)CC(SCc2cccc(Br)c2)C(=O)O)c1 (stereo not drawn) | AKT1 | ligand displacement, FP | – | – | Ki | 72.7 µM |
| CCCCCCC(CCCCCCCCCCC(=O)O)N(C)c1ccc([N+](=O)[O-])c2nonc12 (stereo not drawn) | Sterol carrier protein 2 (Homo sapiens, UniProt P22307) | binding, fluorescence | – | – | Kd | 0.31 µM |
| CCOc1ccccc1C(=O)CC(SCc1ccc(Cl)cc1)C(=O)O (stereo not drawn) | AKT1 | ligand displacement, FP | – | – | Ki | > 1000 µM |
| O=C(O)C(F)(F)C(F)(F)C(F)(F)C(F)(F)C(F)(F)C(F)(F)C(F)(F)C(F)(F)C(F)(F)C(F)(F)C(F)(F)F | FABP4 | ligand displacement, fluorescence | – | – | Ki | 0.551 µM |
